A word on the IC50: it is the concentration at which inhibition is half-maximal. Higher therefore signals a need for much substance. In general, inhibition in vivo refers to the change of the read-out against control, counted positive when it falls. Higher therefore signals a response far below the control. By pIC50 is commonly meant the negative decadic logarithm of the IC50, by convention in mol/L. Usually inhibition stands for the relative decrease from the control value, in per cent.

pIC50: −log10 of the molar value. Activity calls are given as the source filed them. The calls are words filed in the database; no cut-off is given here.

The values that follow come from ChEMBL document CHEMBL1125307, “Novel 1,2,4-oxadiazoles and 1,2,4-thiadiazoles as dual 5-lipoxygenase and cyclooxygenase inhibitors” (J Med Chem, 1992).

For one test, the target named is T1, Cyclooxygenase (Rattus norvegicus, UniProt P35355+Q63921).
T1 sequence (P35355 whole entry): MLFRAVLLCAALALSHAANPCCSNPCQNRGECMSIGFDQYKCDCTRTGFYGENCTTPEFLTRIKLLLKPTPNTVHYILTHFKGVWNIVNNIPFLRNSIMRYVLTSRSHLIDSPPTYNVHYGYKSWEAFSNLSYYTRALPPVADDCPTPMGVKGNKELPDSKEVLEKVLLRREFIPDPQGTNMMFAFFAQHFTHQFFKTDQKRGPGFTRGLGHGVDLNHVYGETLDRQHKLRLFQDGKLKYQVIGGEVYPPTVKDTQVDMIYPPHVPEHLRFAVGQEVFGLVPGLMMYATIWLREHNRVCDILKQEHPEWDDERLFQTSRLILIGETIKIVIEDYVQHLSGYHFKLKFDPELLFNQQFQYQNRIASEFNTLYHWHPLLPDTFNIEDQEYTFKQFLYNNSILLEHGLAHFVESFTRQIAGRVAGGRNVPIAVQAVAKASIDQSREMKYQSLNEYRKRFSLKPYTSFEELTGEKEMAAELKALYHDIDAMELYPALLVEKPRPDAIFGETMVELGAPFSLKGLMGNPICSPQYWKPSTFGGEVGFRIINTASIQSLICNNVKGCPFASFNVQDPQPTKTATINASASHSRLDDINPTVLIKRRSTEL
T1 sequence (Q63921 whole entry): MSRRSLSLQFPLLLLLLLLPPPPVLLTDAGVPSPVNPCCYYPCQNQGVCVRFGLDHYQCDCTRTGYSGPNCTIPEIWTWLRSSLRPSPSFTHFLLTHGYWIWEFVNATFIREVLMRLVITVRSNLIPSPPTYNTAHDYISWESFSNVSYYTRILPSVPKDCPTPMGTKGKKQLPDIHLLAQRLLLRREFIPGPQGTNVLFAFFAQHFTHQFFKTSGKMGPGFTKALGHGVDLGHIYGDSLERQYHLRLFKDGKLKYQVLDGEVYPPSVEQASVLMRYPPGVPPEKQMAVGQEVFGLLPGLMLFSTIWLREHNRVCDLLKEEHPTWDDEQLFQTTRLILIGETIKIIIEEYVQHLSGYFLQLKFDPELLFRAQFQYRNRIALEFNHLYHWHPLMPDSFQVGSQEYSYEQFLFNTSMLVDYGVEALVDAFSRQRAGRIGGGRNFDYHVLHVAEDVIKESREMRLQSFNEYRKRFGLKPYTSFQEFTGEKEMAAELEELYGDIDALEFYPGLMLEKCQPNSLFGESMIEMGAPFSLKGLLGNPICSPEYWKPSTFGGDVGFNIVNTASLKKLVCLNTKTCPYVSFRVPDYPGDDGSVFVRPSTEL
As to the kind of experiment: Evaluated in vitro for its inhibitory activity against Prostaglandin G/H synthase. The format is protein assay.

For test [1], the species on record is Rattus norvegicus. The test is described as follows: Ratio of IC50 against 5-LO and COX. An outline of the steps: (§1)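 In ionophore-stimulated RBL-1 cells (2×10^6/mL, PBS with 1.0 mM Ca, 10 min compound preincubation at room temperature, 5 μM A23187 for 7 min at 37 °C), supernatant LTB₄ (5-LO) and PGF₂α (CO) were each quantified by RIA over 0.10–10.0 μM. IC50s came from linear regression, and the ratio is the 5-LO IC50 over the CO IC50.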

Test [2] concerns Rattus norvegicus. The test is described as follows: Compound was evaluated for the antiinflammatory activity by taking the percentage inhibition of edema in the carrageenan foot-pad edema test at the dose of 30 mg/kg. The format is functional. An outline of the steps:
(§2)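 Male Wistar rats dosed orally (0.5% HPMC/0.2% Tween 80 or Labrafils, 10 mL/kg) 1 h before subplantar injection of 0.10 mL 1% carrageenan into right hind paw under light anesthesia. Paw volume by mercury plethysmography at challenge and 5 h later; percent inhibition ± SEM versus vehicle group. Doses 10.0 and 30.0 mg/kg po, 7-14 rats per dose.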

The subject of test [3] is Rattus norvegicus. As to the kind of experiment: Compound was evaluated for the antiinflammatory activity by taking the percentage inhibition of edema in the carrageenan foot-pad edema test at the dose of 10 mg/kg. The format is functional. The procedure, abridged: as §2
For test [4], the target named is T2, Polyunsaturated fatty acid 5-lipoxygenase (Rattus norvegicus, UniProt P12527).
T2 sequence (P12527 whole entry): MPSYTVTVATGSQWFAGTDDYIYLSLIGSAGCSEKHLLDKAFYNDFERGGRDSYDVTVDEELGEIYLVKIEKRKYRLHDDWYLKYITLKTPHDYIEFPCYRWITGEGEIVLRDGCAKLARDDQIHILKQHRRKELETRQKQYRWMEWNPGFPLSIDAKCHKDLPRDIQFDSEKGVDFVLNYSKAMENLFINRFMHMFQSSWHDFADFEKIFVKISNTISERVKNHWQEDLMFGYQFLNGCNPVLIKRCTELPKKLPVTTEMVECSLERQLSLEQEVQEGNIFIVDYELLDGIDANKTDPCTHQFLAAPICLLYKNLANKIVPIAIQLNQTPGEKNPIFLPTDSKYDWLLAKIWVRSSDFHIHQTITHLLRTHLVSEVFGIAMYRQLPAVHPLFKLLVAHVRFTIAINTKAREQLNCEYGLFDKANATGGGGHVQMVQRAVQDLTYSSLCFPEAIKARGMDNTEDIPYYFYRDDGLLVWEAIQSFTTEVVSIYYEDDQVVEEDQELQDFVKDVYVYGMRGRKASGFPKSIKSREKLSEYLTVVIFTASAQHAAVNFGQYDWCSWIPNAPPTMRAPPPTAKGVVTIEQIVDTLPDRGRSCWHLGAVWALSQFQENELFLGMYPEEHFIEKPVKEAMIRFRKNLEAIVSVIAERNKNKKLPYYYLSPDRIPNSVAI
The test is described as follows: Inhibitory activity against 5-Lipoxygenase. The procedure, abridged:
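Rat basophilic leukemia RBL-1 cells were grown in suspension in MEM with 12% FBS, washed, and resuspended at 2×10^6 cells/mL in PBS pH 7.4 with 1.0 mM calcium. Compound in DMSO was preincubated 10 min at room temperature, then 5 μM A23187 was added for 7 min at 37 °C. LTB₄ in the supernatant was measured by RIA at 0.10–10.0 μM. IC50 was determined by linear regression.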

Test [5] relates to Rattus norvegicus. As to the kind of experiment: Compound was evaluated for the percent rats with ulcers at the dose of 36 mg/kg (number of animals used per group in the experiment are 10 ). The format is functional. An outline of the steps: (§3)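 Male outbred Wistar rats (100-250 g) fasted 24 h, given compound orally in 0.5% HPMC (2 mL/kg), then denied food and water 6 more h. Killed with CO2; stomachs opened along greater curvature and scored for ulcers. Percent of rats with ulcers per dose; up to 200 mg/kg po, 10 rats per dose.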

The test system of test [6] is Rattus norvegicus. The test is described as follows: Evaluated for the antiinflammatory activity by measuring the percentage inhibition of edema in the carrageenan foot-pad edema test at the dose of 10 mg/kg. The format is functional. The procedure, abridged:
as §2

Test [7] relates to Rattus norvegicus. As to the kind of experiment: Evaluated for the antiinflammatory activity by measuring the percentage inhibition of edema in the carrageenan foot-pad edema test at the dose of 30 mg/kg. The format is functional. The procedure, abridged:
as §2

The subject of test [8] is Rattus norvegicus. As to the kind of experiment: Evaluated for the antiinflammatory activity by measuring the dose (po) which inhibited Mycobacterium induced foot-pad edema in rats. The format is functional.
Test [9] concerns the target T2, Polyunsaturated fatty acid 5-lipoxygenase. As to the kind of experiment: Evaluated in vitro for its inhibitory activity against 5-lipoxygenase.
The subject of test [10] is Rattus norvegicus. The test is described as follows: Compound was evaluated for the percent rats with ulcers at the dose of 30 mg/kg (number of animals used per group in the experiment are 10 ). The format is functional. An outline of the steps: as §3
Test [11] is filed under the species Rattus norvegicus. As to the kind of experiment: Ratio of IC50 against 5-LO to that of CO enzyme. The procedure, abridged:
as §1

Test [12] has as its target Cyclooxygenase (Rattus norvegicus) (UniProt P35355+Q63921). As to the kind of experiment: Inhibitory activity against Prostaglandin G/H synthase at 10 uM. The format is protein assay. The procedure, abridged:
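Cyclooxygenase read-out in RBL-1 cells (2×10^6 cells/mL in PBS with 1.0 mM calcium): 10 min room-temperature preincubation with compound in DMSO, A23187 (5 μM) stimulation 7 min at 37 °C, ice stop. Supernatant PGF2α by radioimmunoassay; percent inhibition at a 10 μM screening concentration.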

Test [13] addresses T2, Polyunsaturated fatty acid 5-lipoxygenase. As to the kind of experiment: Evaluated in vitro for its inhibitory activity against 5-lipoxygenase; N=Inactive, <50% inhibition at 10 uM concentration. The procedure, abridged: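 RBL-1 cells grown in MEM + 12% FBS, washed in PBS pH 7.4, resuspended at 2×10^6 cells/mL in PBS with 1.0 mM calcium. Preincubated 10 min at room temperature with compound in DMSO, then stimulated with A23187 (5 μM) 7 min at 37 °C; stopped on ice. Supernatant LTB4 by radioimmunoassay.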

Test [14] deals with Rattus norvegicus. The test is described as follows: Compound was evaluated for the antiinflammatory activity by taking the percentage inhibition of edema in the carrageenan foot-pad edema test at the dose of 30 mg/kg; N=Inactive, <25% inhibition. The format is functional, organism-based. Also noted: dose 30 mg/kg. The procedure, abridged: as §2
(In general: Carrageenan injected into the paw causes an acute inflammation.)

The test system of test [15] is Rattus norvegicus. The test is described as follows: Compound was evaluated for th antiinflammatory activity administering through oral route by taking the inhibitory dose of induced edema in the mycobacterium foot-pad edema test. The format is functional.
In test [16] the test system is Rattus norvegicus. The test is described as follows: Evaluated for the percent rats with ulcers at the dose of 200 mg/kg (number of animals used per group in the experiment are 10 ). The format is functional. An outline of the steps: as §3

`CCO/C=N/c1noc(-c2cc(C(C)(C)C)c(O)c(C(C)(C)C)c2)n1` showed a 50% inhibitory concentration (IC50) at Cyclooxygenase of 7200 nM. The Ratio in the test filed under Rattus norvegicus [1] turned out to be 0.21. Also, testing at 30 mg/kg in the test with Rattus norvegicus [2] gave an inhibition in vivo of 37.3%. This compound displayed an inhibition in vivo at 10 mg/kg in the test on Rattus norvegicus [3] of 21%. This compound had a pIC50 in test [4] of 5.82.
`Cc1ccc(Cl)c(Nc2ccccc2C(=O)[O-])c1Cl.O.[Na+]` [MECLOFENAMATE SODIUM] had an Activity with Rattus norvegicus [5] of 50%. In the test with Rattus norvegicus [6], this compound gave an inhibition in vivo at 10 mg/kg of 34.4%. In addition, at 30 mg/kg the inhibition in vivo in the test on Rattus norvegicus [7] was 40.8%. The ID40 in the test with Rattus norvegicus [8] amounted to 0.4 mg/kg.
Consider `CC(C)(C)c1cc(C2CCOC2=O)cc(C(C)(C)C)c1O` (stereo unspecified), for which the pIC50 in test [9] is 5.60. Further, the IC50 at Cyclooxygenase is 150 nM. Also, the Activity in the test with Rattus norvegicus [10] was 30%. Testing at 10 mg/kg in the test on Rattus norvegicus [6] gave an inhibition in vivo of 16.6%. Also, the Ratio in the test filed under Rattus norvegicus [11] worked out at 17. This compound gave an inhibition in vivo at 30 mg/kg in the test with Rattus norvegicus [7] of 28.4%. The ID40 in the test on Rattus norvegicus [8] came to 3.7 mg/kg.
The compound `CNCc1noc(-c2cc(C(C)(C)C)c(O)c(C(C)(C)C)c2)n1` displayed an inhibition in test [12] of 78%. In test [13], the IC50 entry is “Inactive”.
In the case of `CC(C)(C)c1cc(-c2nc(CCl)no2)cc(C(C)(C)C)c1O`, the inhibition result in the test on Rattus norvegicus [14] is “inactive”. The compound further came in with an IC50 at Cyclooxygenase of 100 nM. In the test filed under Rattus norvegicus [1], the Ratio amounted to 7.8. For the same compound, in test [4], the negative logarithm of the IC50 (pIC50) is 6.11.
The compound `CN(C)c1noc(-c2cc(C(C)(C)C)c(O)c(C(C)(C)C)c2)n1` came in with an inhibition in test [12] of 88%. For the same compound, the IC50 result in [13] was “Inactive”.
Compound `CC(C)(C)c1cc(-c2nnc(S)s2)cc(C(C)(C)C)c1O.C[N+](C)(C)CC[O-]` returned an IC50 against Cyclooxygenase of 800 nM. Also, in the test filed under Rattus norvegicus [1], the Ratio was determined as 3.5. The compound further returned an ID40 in the test on Rattus norvegicus [15] of 7.7 mg/kg. Besides, the Activity with Rattus norvegicus [16] was determined as 0%. In addition, in the test with Rattus norvegicus [2], at 30 mg/kg the inhibition in vivo was 47.9%. In the test on Rattus norvegicus [3], this compound displayed an inhibition in vivo at 10 mg/kg of 49.9%. The compound further showed a pIC50 in test [4] of 5.55.
